Results: paper PMC5269645 (Journal of the American Chemical Society, 2016)
Read-outs that look alike come from different tables or passages of the source. One block for each compound: values may come before it.

Experiments:
[1] = biological target: T1, BtGH99 (Bacteroides thetaiotaomicron, UniProt Q8A109); conditions: read-out: KD values, BtGH99; ITC; cited from earlier work
T1 sequence (Q8A109 18-382): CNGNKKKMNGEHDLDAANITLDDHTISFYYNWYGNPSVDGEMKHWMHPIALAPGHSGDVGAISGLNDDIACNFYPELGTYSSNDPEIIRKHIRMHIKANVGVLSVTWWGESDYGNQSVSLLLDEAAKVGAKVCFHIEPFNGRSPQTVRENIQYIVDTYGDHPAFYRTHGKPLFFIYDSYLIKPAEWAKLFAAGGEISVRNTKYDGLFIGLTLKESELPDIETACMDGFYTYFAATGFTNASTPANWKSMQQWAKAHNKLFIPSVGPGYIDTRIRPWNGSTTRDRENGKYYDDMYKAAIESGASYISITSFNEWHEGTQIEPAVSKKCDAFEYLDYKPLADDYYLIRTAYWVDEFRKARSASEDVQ

[2] = biological target: BxGH99; conditions: read-out: KD values, BxGH99; ITC; cited from earlier work
[3] = test system: various glycosidases; conditions: cited from earlier work
[4] = biological target: T1, BtGH99; assay: 2D NMR; assay type: binding
Procedure, shortened: (§1)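 1H–15N SOFAST-HMQC spectra of 15N-labeled enzyme (average 58 μM) recorded for 1 h at 298 K in 50 mM potassium phosphate pH 7.0, 50 mM KCl, 5% D2O. Active-site Arg Nε-Hε peak (R295, Bx numbering) served as reporter. Bound fraction from peak intensities at several protein/ligand ratios, fitted against free ligand for KD. Duplicate points; Monte Carlo error propagation (n = 10 000), standard deviation.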

[5] = biological target: T2, BxGH99 (Bacteroides xylanisolvens, UniProt D6D1V7); assay: 2D NMR; assay type: binding
T2 sequence (D6D1V7 13-380): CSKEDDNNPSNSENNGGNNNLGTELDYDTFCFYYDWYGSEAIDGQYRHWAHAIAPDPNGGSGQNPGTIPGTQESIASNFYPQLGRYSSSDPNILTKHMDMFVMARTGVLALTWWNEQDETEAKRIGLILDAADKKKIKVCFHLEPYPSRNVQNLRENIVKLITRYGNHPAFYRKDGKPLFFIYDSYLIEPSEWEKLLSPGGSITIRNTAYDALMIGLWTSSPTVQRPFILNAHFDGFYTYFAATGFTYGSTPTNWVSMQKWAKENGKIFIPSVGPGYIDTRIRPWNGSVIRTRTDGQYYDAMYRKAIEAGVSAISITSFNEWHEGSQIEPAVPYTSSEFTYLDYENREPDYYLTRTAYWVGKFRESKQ
Procedure, shortened: as §1

[6] = biological target: rat endomannosidase; conditions: read-out: IC50, rat endomannosidase; inhibition of cleavage of 14C-labeled GlcMan9GlcNAc; cited from earlier work

SMILES: OC[C@H]1CNCC(O[C@H]2O[C@H](CO)[C@@H](O)[C@H](O)[C@H]2O)[C@@H]1O (stereo partly drawn) [compound 2, GlcIFG]
Kd [1]: 0.63 µM

SMILES: OC[C@H]1CNCC(O[C@H]2O[C@H](CO)[C@@H](O)[C@H](O)[C@@H]2O)[C@@H]1O (stereo partly drawn) [compound 3, ManIFG]
Kd [1]: 0.14 µM
Kd [2]: 0.27 µM

SMILES: OC[C@H]1CNC(O)[C@@H](O)[C@@H]1O (stereo partly drawn) [noeuromycin]
times more tightly bound than isofagomine [3]: 2–4000 times

Kd [4]: 15 ± 1.9 µM
Kd [5]: 111 ± 11 µM
SMILES: OC[C@H]1O[C@H](O[C@@H]2C=CO[C@H](CO)[C@H]2O)[C@@H](O)[C@@H](O)[C@@H]1O [compound 7, α-D-Mannopyranosyl-(1→3)-1,5-anhydro-2-deoxy-D-arabino-hex-1-enitol]

SMILES: OC[C@H]1OCC[C@@H](O[C@H]2O[C@H](CO)[C@@H](O)[C@H](O)[C@H]2O)[C@@H]1O [compound 4, GlcddMan]
IC50 [6]: 3.8 µM

Kd [4]: 53 ± 5 µM
Kd [5]: 221 ± 11 µM
affinity relative to ManGlucal, fold worse, BxGH99 ([5]; ratio of KD values): 8 fold
SMILES: OC[C@H]1OCC[C@@H](O[C@H]2O[C@H](CO)[C@@H](O)[C@H](O)[C@@H]2O)[C@@H]1O [compound 5, α-D-Mannopyranosyl-(1→3)-1,2-dideoxy-D-mannopyranose]

SMILES: OC[C@H]1NC[C@@H](O)[C@@H](O[C@H]2O[C@H](CO)[C@@H](O)[C@H](O)[C@H]2O)[C@@H]1O [compound 1, GlcDMJ]
Kd [1]: 24 µM
IC50 [6]: 1.7 µM
